According to ChEMBL document CHEMBL5724801, “EUbOPEN Chemogenomics Library - Multiplex” (2024):
Values joined by “and” are separate entries in the source; they are usually repeats but may differ in a detail not shown here. Identical values can stand only once.

Legend:
Assay type in all cases: toxicity, cell-based
U2OS = test: Multiplex assay against U2OS; conditions: human
Summary of the method: (§1)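 Hoechst33342, BioTracker Green Microtubule Cytoskeleton Dye, MitoTracker Red and Annexin V Alexa Fluor 680 were added to live cells at seeding, and imaging on a CQ1 microscope at 37°C and 5% CO2 followed compound addition. Gating by CellPathfinder machine learning separated cells into Hoechst high-intensity objects or normal cells, then normal cells into healthy, pyknosed or fragmented nuclei, then pyknosed cells into mitotic or apoptotic. Per cents of healthy-nucleus cells are reported for the tubulin, mitochondrial-mass and membrane-permeability phenotypes.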

HEK-293T = test: Multiplex assay against HEK293T; conditions: human; summary of the method: as §1
Fibroblast = test: Multiplex assay against human fibroblast; summary of the method: as §1
[1] = 12 h, 1 µM, compound concentration 1 uM
[2] = 12 h, 10 µM, compound concentration 10 uM
[3] = 24 h, 1 µM, compound concentration 1 uM
[4] = 24 h, 10 µM, compound concentration 10 uM
[5] = 48 h, 1 µM, compound concentration 1 uM
[6] = 48 h, 10 µM, compound concentration 10 uM

## O=c1ccc2ccc(OCCCCN3CCN(c4cccc5sccc45)CC3)cc2[nH]1 [BREXPIPRAZOLE]
U2OS; [1]
  Population Apoptotic (%): 73% and 55%
  Population Fragmented Nuclei (%): 23% and 16%
  Population Healthy Nuclei (%): 62% and 69%
  Population Hoechst High Intensity Objects (%): 6% and 2%
  Population Membrane Permeable-Phenotype (%): 40% and 32%
  Population Mitochondria Different-Phenotype (%): 19% and 24%
  Population Mitotic Cells (%): 26% and 44%
  Population Normal (%): 93% and 97%
  Population Pyknosed Nuclei (%): 13% and 14%
  Population Tubulin-Different-Phenotype (%): 36% and 30%
  Total Cell Count: 178 and 126
U2OS; [2]
  Population Apoptotic (%): 86% and 82%
  Population Fragmented Nuclei (%): 31% and 21%
  Population Healthy Nuclei (%): 27% and 43%
  Population Hoechst High Intensity Objects (%): 6% and 9%
  Population Membrane Permeable-Phenotype (%): 57% and 53%
  Population Mitochondria Different-Phenotype (%): 82% and 90%
  Population Mitotic Cells (%): 13% and 17%
  Population Normal (%): 93% and 90%
  Population Pyknosed Nuclei (%): 41% and 35%
  Population Tubulin-Different-Phenotype (%): 83% and 95%
  Total Cell Count: 220 and 109
U2OS; [3]
  Population Apoptotic (%): 68% and 66%
  Population Fragmented Nuclei (%): 26% and 12%
  Population Healthy Nuclei (%): 55% and 67%
  Population Hoechst High Intensity Objects (%): 3%
  Population Membrane Permeable-Phenotype (%): 19% and 22%
  Population Mitochondria Different-Phenotype (%): 22% and 28%
  Population Mitotic Cells (%): 31% and 33%
  Population Normal (%): 96%
  Population Pyknosed Nuclei (%): 18% and 19%
  Population Tubulin-Different-Phenotype (%): 18% and 16%
  Total Cell Count: 181 and 128
U2OS; [4]
  Population Apoptotic (%): 93% and 91%
  Population Fragmented Nuclei (%): 30% and 19%
  Population Healthy Nuclei (%): 25% and 26%
  Population Hoechst High Intensity Objects (%): 13% and 22%
  Population Membrane Permeable-Phenotype (%): 47% and 56%
  Population Mitochondria Different-Phenotype (%): 67% and 86%
  Population Mitotic Cells (%): 6% and 8%
  Population Normal (%): 86% and 77%
  Population Pyknosed Nuclei (%): 44% and 54%
  Population Tubulin-Different-Phenotype (%): 76% and 91%
  Total Cell Count: 213 and 112
U2OS; [5]
  Population Apoptotic (%): 64% and 73%
  Population Fragmented Nuclei (%): 21% and 22%
  Population Healthy Nuclei (%): 61% and 56%
  Population Hoechst High Intensity Objects (%): 4% and 2%
  Population Mitochondria Different-Phenotype (%): 12% and 31%
  Population Mitotic Cells (%): 35% and 26%
  Population Normal (%): 95% and 97%
  Population Pyknosed Nuclei (%): 16% and 21%
  Population Tubulin-Different-Phenotype (%): 8% and 18%
  Total Cell Count: 240 and 161
U2OS; [6]
  Population Apoptotic (%): 96% and 100%
  Population Fragmented Nuclei (%): 45% and 29%
  Population Healthy Nuclei (%): 12% and 14%
  Population Hoechst High Intensity Objects (%): 26% and 32%
  Population Membrane Permeable-Phenotype (%): 45% and 70%
  Population Mitochondria Different-Phenotype (%): 30% and 90%
  Population Mitotic Cells (%): 3% and 0%
  Population Normal (%): 73% and 67%
  Population Pyknosed Nuclei (%): 41% and 56%
  Population Tubulin-Different-Phenotype (%): 40% and 90%
  Total Cell Count: 215 and 105
HEK-293T; [1]
  Population Apoptotic (%): 44% and 42%
  Population Fragmented Nuclei (%): 6% and 5%
  Population Healthy Nuclei (%): 77% and 80%
  Population Hoechst High Intensity Objects (%): 6%
  Population Membrane Permeable-Phenotype (%): 0%
  Population Mitochondria Different-Phenotype (%): 67% and 69%
  Population Mitotic Cells (%): 55% and 57%
  Population Normal (%): 93%
  Population Pyknosed Nuclei (%): 15% and 14%
  Population Tubulin-Different-Phenotype (%): 51% and 47%
  Total Cell Count: 392 and 354
HEK-293T; [2]
  Population Apoptotic (%): 82% and 85%
  Population Fragmented Nuclei (%): 17% and 10%
  Population Healthy Nuclei (%): 43% and 66%
  Population Hoechst High Intensity Objects (%): 66% and 41%
  Population Membrane Permeable-Phenotype (%): 0%
  Population Mitochondria Different-Phenotype (%): 97% and 100%
  Population Mitotic Cells (%): 17% and 14%
  Population Normal (%): 33% and 59%
  Population Pyknosed Nuclei (%): 38% and 23%
  Population Tubulin-Different-Phenotype (%): 81% and 62%
  Total Cell Count: 299 and 200
HEK-293T; [3]
  Population Apoptotic (%): 41% and 42%
  Population Fragmented Nuclei (%): 10% and 4%
  Population Healthy Nuclei (%): 73% and 87%
  Population Hoechst High Intensity Objects (%): 8% and 2%
  Population Membrane Permeable-Phenotype (%): 0%
  Population Mitochondria Different-Phenotype (%): 51% and 52%
  Population Mitotic Cells (%): 58% and 57%
  Population Normal (%): 91% and 97%
  Population Pyknosed Nuclei (%): 16% and 7%
  Population Tubulin-Different-Phenotype (%): 36% and 35%
  Total Cell Count: 501 and 449
HEK-293T; [4]
  Population Apoptotic (%): 91% and 89%
  Population Fragmented Nuclei (%): 12% and 10%
  Population Healthy Nuclei (%): 37% and 59%
  Population Hoechst High Intensity Objects (%): 68% and 46%
  Population Membrane Permeable-Phenotype (%): 0%
  Population Mitochondria Different-Phenotype (%): 100% and 98%
  Population Mitotic Cells (%): 8% and 10%
  Population Normal (%): 31% and 53%
  Population Pyknosed Nuclei (%): 50% and 30%
  Population Tubulin-Different-Phenotype (%): 66% and 57%
  Total Cell Count: 284 and 180
HEK-293T; [5]
  Population Apoptotic (%): 49% and 48%
  Population Fragmented Nuclei (%): 9% and 12%
  Population Healthy Nuclei (%): 80% and 79%
  Population Hoechst High Intensity Objects (%): 5% and 3%
  Population Membrane Permeable-Phenotype (%): 0% and 1%
  Population Mitochondria Different-Phenotype (%): 47% and 36%
  Population Mitotic Cells (%): 50% and 51%
  Population Normal (%): 94% and 96%
  Population Pyknosed Nuclei (%): 10% and 7%
  Population Tubulin-Different-Phenotype (%): 28% and 26%
  Total Cell Count: 679 and 644
HEK-293T; [6]
  Population Apoptotic (%): 93% and 89%
  Population Fragmented Nuclei (%): 19% and 14%
  Population Healthy Nuclei (%): 30% and 50%
  Population Hoechst High Intensity Objects (%): 67% and 52%
  Population Membrane Permeable-Phenotype (%): 0%
  Population Mitochondria Different-Phenotype (%): 96% and 97%
  Population Mitotic Cells (%): 6% and 10%
  Population Normal (%): 32% and 47%
  Population Pyknosed Nuclei (%): 50% and 34%
  Population Tubulin-Different-Phenotype (%): 51% and 82%
  Total Cell Count: 269 and 170
Fibroblast; [1]
  Population Apoptotic (%): 56% and 48%
  Population Fragmented Nuclei (%): 17% and 33%
  Population Healthy Nuclei (%): 62% and 44%
  Population Hoechst High Intensity Objects (%): 2% and 5%
  Population Membrane Permeable-Phenotype (%): 0% and 2%
  Population Mitochondria Different-Phenotype (%): 5% and 15%
  Population Mitotic Cells (%): 44% and 51%
  Population Normal (%): 97% and 94%
  Population Pyknosed Nuclei (%): 20% and 21%
  Population Tubulin-Different-Phenotype (%): 41% and 73%
  Total Cell Count: 126 and 169
Fibroblast; [2]
  Population Apoptotic (%): 68% and 45%
  Population Fragmented Nuclei (%): 16% and 30%
  Population Healthy Nuclei (%): 64% and 49%
  Population Hoechst High Intensity Objects (%): 1% and 11%
  Population Membrane Permeable-Phenotype (%): 0% and 2%
  Population Mitochondria Different-Phenotype (%): 39% and 25%
  Population Mitotic Cells (%): 31% and 54%
  Population Normal (%): 98% and 88%
  Population Pyknosed Nuclei (%): 19% and 20%
  Population Tubulin-Different-Phenotype (%): 83% and 81%
  Total Cell Count: 203 and 243
Fibroblast; [3]
  Population Apoptotic (%): 56% and 33%
  Population Fragmented Nuclei (%): 17% and 32%
  Population Healthy Nuclei (%): 69% and 52%
  Population Hoechst High Intensity Objects (%): 1% and 3%
  Population Membrane Permeable-Phenotype (%): 0% and 2%
  Population Mitochondria Different-Phenotype (%): 8% and 14%
  Population Mitotic Cells (%): 43% and 66%
  Population Normal (%): 98% and 96%
  Population Pyknosed Nuclei (%): 13% and 14%
  Population Tubulin-Different-Phenotype (%): 43% and 76%
  Total Cell Count: 122 and 173
Fibroblast; [4]
  Population Apoptotic (%): 58% and 65%
  Population Fragmented Nuclei (%): 13% and 30%
  Population Healthy Nuclei (%): 54% and 40%
  Population Hoechst High Intensity Objects (%): 13% and 19%
  Population Membrane Permeable-Phenotype (%): 0%
  Population Mitochondria Different-Phenotype (%): 63% and 34%
  Population Mitotic Cells (%): 41% and 34%
  Population Normal (%): 86% and 80%
  Population Pyknosed Nuclei (%): 31% and 28%
  Population Tubulin-Different-Phenotype (%): 85% and 71%
  Total Cell Count: 218 and 239
Fibroblast; [5]
  Population Apoptotic (%): 62% and 60%
  Population Fragmented Nuclei (%): 24% and 42%
  Population Healthy Nuclei (%): 62% and 51%
  Population Hoechst High Intensity Objects (%): 4%
  Population Membrane Permeable-Phenotype (%): 0% and 1%
  Population Mitochondria Different-Phenotype (%): 10% and 9%
  Population Mitotic Cells (%): 37% and 40%
  Population Normal (%): 95%
  Population Pyknosed Nuclei (%): 12% and 5%
  Population Tubulin-Different-Phenotype (%): 52% and 67%
  Total Cell Count: 133 and 175
Fibroblast; [6]
  Population Apoptotic (%): 62% and 44%
  Population Fragmented Nuclei (%): 18% and 30%
  Population Healthy Nuclei (%): 50% and 43%
  Population Hoechst High Intensity Objects (%): 34%
  Population Membrane Permeable-Phenotype (%): 0%
  Population Mitochondria Different-Phenotype (%): 60% and 20%
  Population Mitotic Cells (%): 37% and 55%
  Population Normal (%): 65%
  Population Pyknosed Nuclei (%): 31% and 26%
  Population Tubulin-Different-Phenotype (%): 88% and 55%
  Total Cell Count: 208 and 317
